Consider 19 compounds from ChEMBL document CHEMBL4368906 (J Med Chem, 2019).

The structures appear in SMILES notation. pEC50, pKi: −log10 of the molar value. Bridge positions count the residues as written; N and C are the ends. Square brackets hold non-standard residues; d marks the D form. Peptide text beside a SMILES is read from it. NMeW = CN[C@@H](Cc1c[nH]c2ccccc12)C(=O)O; NMeY = CN[C@@H](Cc1ccc(O)cc1)C(=O)O; NMeF = CN[C@@H](Cc1ccccc1)C(=O)O; NMeK = CN[C@@H](CCCCN)C(=O)O; NMeC = CN[C@@H](CS)C(=O)O

Test [1] concerns the target T1, Urotensin-2 receptor (Homo sapiens, UniProt Q9UKP6).
T1 sequence (Q9UKP6 whole entry): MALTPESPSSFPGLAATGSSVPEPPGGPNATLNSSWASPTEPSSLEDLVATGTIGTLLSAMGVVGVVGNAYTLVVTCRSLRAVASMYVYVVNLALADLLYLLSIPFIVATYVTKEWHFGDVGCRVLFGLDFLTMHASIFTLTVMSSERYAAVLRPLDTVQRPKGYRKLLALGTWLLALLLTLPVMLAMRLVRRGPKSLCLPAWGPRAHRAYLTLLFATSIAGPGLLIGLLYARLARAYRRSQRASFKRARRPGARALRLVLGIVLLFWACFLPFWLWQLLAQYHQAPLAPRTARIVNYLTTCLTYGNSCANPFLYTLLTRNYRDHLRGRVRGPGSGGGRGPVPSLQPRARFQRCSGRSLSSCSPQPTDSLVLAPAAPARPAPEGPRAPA
The test can be described thus: Displacement of [125I]-URP or human [125I[-urotensin-2 from human urotensin 2 receptor expressed in HEK293 or CHOK1 cells after 2 hrs by gamma-counting assay. It counts as cell-based. Background: In a radioligand displacement assay an active substance lowers the binding of a labelled ligand.

Test [2] addresses T2, Urotensin-2 receptor (Rattus norvegicus, UniProt P49684).
T2 sequence (P49684 whole entry): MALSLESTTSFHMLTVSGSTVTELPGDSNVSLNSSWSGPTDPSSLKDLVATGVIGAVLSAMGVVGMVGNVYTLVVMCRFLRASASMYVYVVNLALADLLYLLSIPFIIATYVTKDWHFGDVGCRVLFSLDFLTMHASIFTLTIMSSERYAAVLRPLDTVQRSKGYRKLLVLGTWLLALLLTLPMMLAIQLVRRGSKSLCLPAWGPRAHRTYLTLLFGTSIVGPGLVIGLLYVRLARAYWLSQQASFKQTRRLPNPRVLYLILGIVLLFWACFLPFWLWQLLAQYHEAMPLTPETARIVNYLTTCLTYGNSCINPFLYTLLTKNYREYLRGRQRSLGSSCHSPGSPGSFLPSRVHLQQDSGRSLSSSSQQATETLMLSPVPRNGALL
Briefly: Agonist activity at urotensin 2 receptor in Sprague-Dawley rat thoracic aortic ring assessed as induction of contraction relative to KCl-induced contraction. The procedure, abridged:
(§1)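 Male Sprague-Dawley rats, 250-300 g. Aortic rings were held in a 5-mL organ bath of oxygenated Krebs-Henseleit buffer. Each vessel was first challenged with KCl, 40 mM final in the bath. Peptides were added cumulatively from 10−11 to 10−5 M. Each contraction was taken as a percentage of the KCl response, divided by the response to hU-II (10−7 M).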

In test [3] the target is T1, Urotensin-2 receptor. The test can be described thus: Agonist activity at urotensin 2 receptor (unknown origin) expressed in HEK293 cells co-expressing Gq-polycistronic BRET biosensor assessed as induction of Gq activation measured for 5 mins by luminescence detection based BRET assay. Format: cell-based. On the technique in general: BRET reads energy transfer from a luciferase to a nearby fluorophore.

In test [4] the target is T3, Urotensin-2 receptor (Rattus norvegicus) (UniProt P49684).
T3 sequence (whole entry): T2 sequence (P49684 whole entry)
The test can be described thus: Agonist activity at urotensin 2 receptor in Sprague-Dawley rat thoracic aortic ring assessed as induction of contraction relative to urotensin-2. The essentials:
as §1

For test [5], the target named is T3, Urotensin-2 receptor (Rattus norvegicus). The test can be described thus: Agonist activity at urotensin 2 receptor in Sprague-Dawley rat thoracic aortic ring assessed as induction of contraction at 10 uM relative to KCl-induced contraction. The essentials: as §1

By pKi is commonly meant −log10 of the Ki, conventionally taken in molar units. Lower therefore signals a large Ki. Broadly, the pEC50 is −log10 of the EC50, conventionally taken in molar units. On to `CC(C)[C@H](NC(=O)[C@@H]1CSSC[C@H](NC(=O)[C@@H](N)CC(=O)O)C(=O)N[C@@H](Cc2ccccc2)C(=O)N[C@@H](Cc2c[nH]c3ccccc23)C(=O)N[C@@H](CCCCN)C(=O)N[C@@H](Cc2ccc(O)cc2)C(=O)N1)C(=O)O` (H-DCFWKYCV-OH; disulfide 2-7), for which the pKi in test [1] is 8.34. Further, the pEC50 in test [2] was 8.28; in test [3] it was 8.73.

A word on the Emax: it is the size of the effect at its maximum, as opposed to the concentration needed. Regarding `CC(C)[C@H](NC(=O)[C@@H]1CSSC[C@H](NC(=O)[C@H](CC(=O)O)NC(=O)[C@@H]2CCCN2C(=O)[C@@H](NC(=O)[C@@H](N)CCC(=O)O)[C@@H](C)O)C(=O)N(C)[C@@H](Cc2ccccc2)C(=O)N[C@@H](Cc2c[nH]c3ccccc23)C(=O)N[C@@H](CCCCN)C(=O)N[C@@H](Cc2ccc(O)cc2)C(=O)N1)C(=O)O`, the pKi in test [1] is 6.09. Besides, the values for the pEC50 in test [2] and in test [3] were 6.70 and 7.65, respectively. For the same compound, the Emax in test [4] was found to be 96%.

Take `CC(C)[C@H](NC(=O)[C@@H]1CSSC[C@H](NC(=O)[C@H](CC(=O)O)NC(=O)[C@@H]2CCCN2C(=O)[C@@H](NC(=O)[C@@H](N)CCC(=O)O)[C@@H](C)O)C(=O)N[C@@H](Cc2ccccc2)C(=O)N[C@@H](Cc2c[nH]c3ccccc23)C(=O)N[C@@H](CCCCN)C(=O)N[C@@H](Cc2ccc(O)cc2)C(=O)N1C)C(=O)O`: in test [1], the negative-log Ki (pKi) was 7.64. Further, the pEC50 in test [2] was 7.61; in test [3], 8.57. Also, the Emax in test [4] worked out at 105%.

Consider `CC(C)[C@H](NC(=O)[C@@H]1CSSC[C@H](N(C)C(=O)[C@@H](N)CC(=O)O)C(=O)N[C@@H](Cc2ccccc2)C(=O)N[C@@H](Cc2c[nH]c3ccccc23)C(=O)N[C@@H](CCCCN)C(=O)N[C@@H](Cc2ccc(O)cc2)C(=O)N1)C(=O)O` (H-D[NMeC]FWKYCV-OH; disulfide 2-7), for which the pKi in test [1] is 8.53. Moreover, in test [2], the pEC50 was 8.35. Besides, the Emax in test [4] stood at 101%.

As to `CC(C)[C@H](NC(=O)[C@@H]1CSSC[C@H](NC(=O)[C@H](C)N)C(=O)N[C@@H](Cc2ccccc2)C(=O)N(C)[C@@H](Cc2c[nH]c3ccccc23)C(=O)N[C@@H](CCCCN)C(=O)N[C@@H](Cc2ccc(O)cc2)C(=O)N1)C(=O)O`, the negative logarithm of the Ki (pKi) in test [1] was 8.66. Also, the results for the negative-log EC50 (pEC50) in test [2] and in test [3] were 7.08 and 7.86, respectively. The Emax in test [4] stood at 35%.

With `CC(C)[C@H](NC(=O)[C@@H]1CSSC[C@H](NC(=O)[C@@H](N)CC(=O)O)C(=O)N(C)[C@@H](Cc2ccccc2)C(=O)N[C@@H](Cc2c[nH]c3ccccc23)C(=O)N[C@@H](CCCCN)C(=O)N[C@@H](Cc2ccc(O)cc2)C(=O)N1)C(=O)O` (H-DC[NMeF]WKYCV-OH; disulfide 2-7), the pKi in test [1] was 6.64. Further, the pEC50 in test [2] is 6.27; in test [3], 7.73. Further, the Emax in test [4] was found to be 98%.

In the case of `CC(C)[C@H](NC(=O)[C@@H]1CSSC[C@H](N(C)C(=O)[C@H](CC(=O)O)NC(=O)[C@@H]2CCCN2C(=O)[C@@H](NC(=O)[C@@H](N)CCC(=O)O)[C@@H](C)O)C(=O)N[C@@H](Cc2ccccc2)C(=O)N[C@@H](Cc2c[nH]c3ccccc23)C(=O)N[C@@H](CCCCN)C(=O)N[C@@H](Cc2ccc(O)cc2)C(=O)N1)C(=O)O`, in test [1], the pKi was 7.31. The pEC50 in test [2] is 8.01. Further, the maximal effect (Emax) in test [4] stood at 112%.

In test [1], `CC(C)[C@H](NC(=O)[C@@H]1CSSC[C@H](NC(=O)[C@H](CC(=O)O)NC(=O)[C@@H]2CCCN2C(=O)[C@@H](NC(=O)[C@@H](N)CCC(=O)O)[C@@H](C)O)C(=O)N[C@@H](Cc2ccccc2)C(=O)N[C@@H](Cc2c[nH]c3ccccc23)C(=O)N(C)[C@@H](CCCCN)C(=O)N[C@@H](Cc2ccc(O)cc2)C(=O)N1)C(=O)O` gave a pKi of 5.68. Further, the Activity in test [5] was found to be 72%.

Consider `CC(C)[C@H](NC(=O)[C@@H]1CSSC[C@H](NC(=O)[C@H](CC(=O)O)NC(=O)[C@@H]2CCCN2C(=O)[C@@H](NC(=O)[C@@H](N)CCC(=O)O)[C@@H](C)O)C(=O)N[C@@H](Cc2ccccc2)C(=O)N(C)[C@@H](Cc2c[nH]c3ccccc23)C(=O)N[C@@H](CCCCN)C(=O)N[C@@H](Cc2ccc(O)cc2)C(=O)N1)C(=O)O`, for which the pKi in test [1] was 7.69. Moreover, the pEC50 in test [2] was 8.24; in test [3], 8.25. Besides, the Emax in test [4] worked out at 97%.

Regarding `CC(C)[C@H](NC(=O)[C@@H]1CSSC[C@H](NC(=O)[C@@H](N)CC(=O)O)C(=O)N[C@@H](Cc2ccccc2)C(=O)N(C)[C@@H](Cc2c[nH]c3ccccc23)C(=O)N[C@@H](CCCCN)C(=O)N[C@@H](Cc2ccc(O)cc2)C(=O)N1)C(=O)O` (H-DCF[NMeW]KYCV-OH; disulfide 2-7), the negative logarithm of the Ki (pKi) in test [1] is 8.76. Moreover, the pEC50 in test [2] was 8.47; in test [3], 8.44. For the same compound, in test [4], the Emax turned out to be 105%.

In turn, `CC(C)[C@H](NC(=O)[C@@H]1CSSC[C@H](NC(=O)[C@H](C)N)C(=O)N[C@@H](Cc2ccccc2)C(=O)N[C@@H](Cc2c[nH]c3ccccc23)C(=O)N(C)[C@@H](CCCCN)C(=O)N[C@@H](Cc2ccc(O)cc2)C(=O)N1)C(=O)O` had a pKi in test [1] of 5.82. In addition, the Activity in test [5] turned out to be 22%.

Compound `CC(C)[C@H](NC(=O)[C@@H]1CSSC[C@H](N(C)C(=O)[C@H](C)N)C(=O)N[C@@H](Cc2ccccc2)C(=O)N[C@@H](Cc2c[nH]c3ccccc23)C(=O)N[C@@H](CCCCN)C(=O)N[C@@H](Cc2ccc(O)cc2)C(=O)N1)C(=O)O` had a pKi in test [1] of 8.76. In addition, the pEC50 in test [2] is 8.31. Besides, the Emax in test [4] amounted to 110%.

Consider `CC(C)[C@H](NC(=O)[C@@H]1CSSC[C@H](NC(=O)[C@H](C)N)C(=O)N[C@@H](Cc2ccccc2)C(=O)N[C@@H](Cc2c[nH]c3ccccc23)C(=O)N[C@@H](CCCCN)C(=O)N(C)[C@@H](Cc2ccc(O)cc2)C(=O)N1)C(=O)O`, for which, in test [1], the pKi was 5.27. Moreover, the Activity in test [5] is 16%.

For `CC(C)[C@H](NC(=O)[C@@H]1CSSC[C@H](NC(=O)[C@@H](N)CC(=O)O)C(=O)N[C@@H](Cc2ccccc2)C(=O)N[C@@H](Cc2c[nH]c3ccccc23)C(=O)N[C@@H](CCCCN)C(=O)N(C)[C@@H](Cc2ccc(O)cc2)C(=O)N1)C(=O)O` (H-DCFWK[NMeY]CV-OH; disulfide 2-7), in test [1], the pKi was < 5.00. Moreover, the Activity in test [5] came out at 44%.

`CC(C)[C@H](NC(=O)[C@@H]1CSSC[C@H](NC(=O)[C@H](CC(=O)O)NC(=O)[C@@H]2CCCN2C(=O)[C@@H](NC(=O)[C@@H](N)CCC(=O)O)[C@@H](C)O)C(=O)N[C@@H](Cc2ccccc2)C(=O)N[C@@H](Cc2c[nH]c3ccccc23)C(=O)N[C@@H](CCCCN)C(=O)N[C@@H](Cc2ccc(O)cc2)C(=O)N1)C(=O)O` [UROTENSIN-II]: the pEC50 in test [2] was 8.52.

Take `CC(C)[C@H](NC(=O)[C@@H]1CSSC[C@H](NC(=O)[C@@H](N)CC(=O)O)C(=O)N[C@@H](Cc2ccccc2)C(=O)N[C@@H](Cc2c[nH]c3ccccc23)C(=O)N(C)[C@@H](CCCCN)C(=O)N[C@@H](Cc2ccc(O)cc2)C(=O)N1)C(=O)O` (H-DCFW[NMeK]YCV-OH; disulfide 2-7): the pKi in test [1] was < 5.00. For the same compound, the Activity in test [5] stood at 42%.

Compound `CC(C)[C@H](NC(=O)[C@@H]1CSSC[C@H](NC(=O)[C@H](C)N)C(=O)N[C@@H](Cc2ccccc2)C(=O)N[C@@H](Cc2c[nH]c3ccccc23)C(=O)N[C@@H](CCCCN)C(=O)N[C@@H](Cc2ccc(O)cc2)C(=O)N1C)C(=O)O` had a pKi in test [1] of 8.45. For the same compound, the pEC50 in test [2] is 8.02; in test [3] it was 8.28. In test [4], the maximum response (Emax) was 44%.

`CC(C)[C@H](NC(=O)[C@@H]1CSSC[C@H](NC(=O)[C@@H](N)CC(=O)O)C(=O)N[C@@H](Cc2ccccc2)C(=O)N[C@@H](Cc2c[nH]c3ccccc23)C(=O)N[C@@H](CCCCN)C(=O)N[C@@H](Cc2ccc(O)cc2)C(=O)N1C)C(=O)O` (H-DCFWKY[NMeC]V-OH; disulfide 2-7) gave a pKi in test [1] of 8.45. For the same compound, the pEC50 in test [2] is 8.28; in test [3], 8.33. Also, the Emax in test [4] was 95%.

In turn, `CC(C)[C@H](NC(=O)[C@@H]1CSSC[C@H](NC(=O)[C@H](C)N)C(=O)N[C@@H](Cc2ccccc2)C(=O)N[C@@H](Cc2c[nH]c3ccccc23)C(=O)N[C@@H](CCCCN)C(=O)N[C@@H](Cc2ccc(O)cc2)C(=O)N1)C(=O)O` had a pKi in test [1] of 8.20. For the same compound, the pEC50 in test [2] is 8.11; in test [3], 8.57. For the same compound, the Emax in test [4] was found to be 116%.
